Screening results from PubChem BioAssay.
mIAP act: mouse IAP activation | actives 0.24% (n = 330,000) | activation factor at 10 µM | muIAP, CDP-Star luminescence, 30 min; stronger effect = higher value; 1 = vehicle-only enzyme signal, 0 = enzyme-free wells | AID 2805;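 active = activation factor of at least 2 at 20 µM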
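Assay system: mouse IAP enzyme / Compound: DMSO-dissolved test compounds / Timing: 30 min, room temperature / Measured by: luminescence from enzymatic CDP-Star hydrolysis / Control set: DMSO-only wells, enzyme-free buffer wells as negative control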
hIAP inh: human IAP inhibition; AID 2544; inhibition, % at 10 µM; actives 0.12% (n = 330,000); purified IAP, CDP-Star luminescence, 30 min;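 active = inhibition reaching a set limit with compound at 10 µM in the primary screen, cut at about 35% in these data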
mIAP block: mouse IAP inhibition; purified mouse IAP, CDP-Star luminescence, 30 min; inhibition, % at 10 µM; actives 0.2% (n = 330,000); AID 2806;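 active = inhibition of at least 40% at 10 µM in the primary screen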
bIAP activator: increases bovine intestinal alkaline phosphatase activity; actives 0.17% (n = 200,000); purified bovine IAP, CDP-star luminescence, 30 min; stronger effect = higher value; fold of DMSO-control signal, blank-subtracted; activation factor at 20 µM; AID 1016;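 active = activation factor of 2 or more at 20 µM, a signal rise over negative controls twice the positive control's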
hIAP act: increases human intestinal alkaline phosphatase activity; actives 0.16% (n = 330,000); AID 2524; purified human IAP, CDP-Star luminescence, 30 min; stronger effect = higher value; 1 = vehicle-only enzyme, 0 = enzyme-free background; activation factor at 10 µM; P09923;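 active = activation factor of the enzyme at least 2-fold when tested at 20 µM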
bIAP inh: intestinal alkaline phosphatase (bovine) inhibition; 190,000 tested, under 10 active; inhibition, % at 20 µM; purified bovine IAP, CDP-star luminescence, 30 min; AID 1019;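 active = over 50% inhibition of intestinal alkaline phosphatase at 20 µM in the single-dose screen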
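System: Purified bovine intestinal alkaline phosphatase (IAP) enzyme | Input: IAP diluted 1/65,000,000 in the well | Also added: CDP-star chemiluminescent phosphatase substrate, 30 µM final | Dosing: 20 µM single dose | Times: Enzyme reaction for 30 min at room temperature | Detection: Luminescence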
mIAP inh conf: mouse IAP inhibition confirmation. shares compounds with mIAP block. purified mouse IAP, CDP-Star luminescence, 30 min. inhibition, % at 10 µM. actives 4.7% (n = 11,000). AID 434971;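 active = inhibition of at least 40% at 10 µM in either of the two replicates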
Large screens that a line does not name were inactive (follow-up assays come after a bar, where shown). Hits are enriched below; roughly 0.77% of the tested compounds scored in any of these assays.

C#CCOCCOCCOCCNc1nc(N2CCN(C(=O)CCCCCCCCCCNC(=O)Cn3cc(C[C@@H](C)O)nn3)CC2)nc(N2CCN(C(=O)CCCCCCCCCCNC(=O)[C@@H](CCSC)n3cc(CCO)nn3)CC2)n1	mIAP act 2.8 (no result: bIAP activator, bIAP inh) | mIAP inh conf inactive
NC(=O)CN1C(=O)NC2(CCOc3ccccc32)C1=O (configuration not stated)	none (no result: bIAP activator, bIAP inh)
O=C(COC(=O)/C=C/c1ccccc1[N+](=O)[O-])NCc1ccco1	none (no result: bIAP activator, bIAP inh)
Cc1oc(-c2ccc(Cl)cc2)cc1-c1nn2c(-c3ccoc3C)nnc2s1	mIAP block 41.4 | mIAP inh conf 49.1
CCCN(CCC)C(=O)C1CCN(c2ccc(S(=O)(=O)N3CCOCC3)cc2[N+](=O)[O-])CC1	none (no result: bIAP activator, bIAP inh)
Cc1csc(NC(=O)CSc2sc3c(O)cc(=O)[nH]c3c2C#N)n1	mIAP block 46.9 (no result: bIAP activator, bIAP inh) | mIAP inh conf 68.4
CCc1cccc(C)c1NC(=O)CO/N=C(\N)CC(=O)NC1CCCCC1	none
O=C(COC(=O)c1ccccc1)Nc1ncc([N+](=O)[O-])s1	mIAP block 67.4 (no result: bIAP activator, bIAP inh) | mIAP inh conf 72.2
O=c1c(Cc2c(F)cccc2Cl)c(O)ccn1C1CC1	none
O=S(=O)(c1cccs1)N1CCC(CO)(Cc2ccc(Cl)cc2)CC1	none
